Reference: paper PMC3677025 (Pharmacological research : the official journal of the …, 2012)

How the values were obtained:
[1] = target: T1, EphA4 (Mus musculus, UniProt Q03137); assay: EphA4 AP binding to immobilized KYL peptide; conditions: for inhibition at 10 µM: read-out: (% Inhib.) EphA4 KYL; for (% Inhib.) EphA4 KYL: screen, compounds at 10 μM
How it was run: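 Biotinylated KYL peptide (biotin on the lysine of a C-terminal GSGSK linker) was captured on streptavidin-coated wells, with coating in borate buffer pH 8.7. Test compound (10 μM in 1% DMSO for screening; varied concentrations for confirmation) was added with ~0.35 nM mouse EphA4 ectodomain–AP from NIH3T3 supernatant in TBST. Bound AP was read at 405 nm with 1 mg/ml p-nitrophenylphosphate in SEAP buffer pH 9.8, minus AP-only background. Percent inhibition was taken relative to no-compound wells.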

[2] = target: T2, EphB4 (Mus musculus, UniProt P54761); assay: ELISA, ephrin-B2 AP binding to immobilized EphB4 Fc; conditions: for IC50: read-out: IC50 ± SE EphB4 ephrin-B2
T2 sequence (P54761 16-539): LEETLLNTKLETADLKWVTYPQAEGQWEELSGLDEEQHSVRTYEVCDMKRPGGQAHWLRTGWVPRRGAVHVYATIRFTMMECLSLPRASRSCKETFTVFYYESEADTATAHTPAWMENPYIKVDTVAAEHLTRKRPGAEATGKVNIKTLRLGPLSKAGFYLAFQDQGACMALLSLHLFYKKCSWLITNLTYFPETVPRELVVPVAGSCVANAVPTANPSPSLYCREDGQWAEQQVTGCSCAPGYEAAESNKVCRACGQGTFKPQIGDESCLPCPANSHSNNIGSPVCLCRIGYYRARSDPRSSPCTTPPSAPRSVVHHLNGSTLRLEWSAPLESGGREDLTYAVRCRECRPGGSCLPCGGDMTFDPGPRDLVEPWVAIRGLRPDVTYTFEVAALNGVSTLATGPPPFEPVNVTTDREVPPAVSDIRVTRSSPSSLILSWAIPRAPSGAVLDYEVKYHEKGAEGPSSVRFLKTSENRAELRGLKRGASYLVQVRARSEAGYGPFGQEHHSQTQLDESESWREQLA

[3] = target: EphA2 (Mus musculus, UniProt Q03145); assay: ELISA, ephrin-A5 AP binding to immobilized EphA2 Fc; conditions: read-out: IC50 ± SE EphA2 ephrin-A5
[4] = target: T1, EphA4; assay: ELISA, ephrin-A5 AP binding to immobilized EphA4 Fc
How it was run: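 Mouse EphA4 Fc was captured at 1 μg/ml on protein A wells. Ephrin-A5 AP (~0.01 nM for IC50) from HEK293 supernatant was added with test compound for 2 h in TBST and read with p-nitrophenylphosphate, minus Fc-only background. For reversibility, compound was incubated 2 h, washed 30 min, then ephrin-A5 AP added for 1 h. For mode of inhibition, ephrin-A5 AP was titrated per compound concentration and fitted one-site; Ki came from KD/Bmax versus inhibitor regression.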

[5] = target: EphA2 (Homo sapiens, UniProt P29317); assay: Ephrin-A1 Fc-induced EphA2 phosphorylation in HUVECs; format: cell-based; conditions: at 50 μM
How it was run: (§1)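 HUVECs were serum-starved 1–2 h and preincubated 15 min with 50 μM test compound (DMSO ≤0.4% final). They were then stimulated 20 min with 0.25 μg/mL ephrin-A1 Fc plus 1.5 μg/mL ephrin-B2 Fc (preclustered with 3-fold anti-Fc), or Fc, with compound present. Lysates were made in modified RIPA with NaF and pervanadate. EphA2 (1 μg antibody) and EphB4 (20 μg antibody) immunoprecipitates were immunoblotted for phosphotyrosine; lysates were probed for receptors and β-actin.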

[6] = test system: HUVECs; assay: Capillary-like tube formation assay, HUVECs on Matrigel; format: cell-based, human; conditions: at 10 μM, 18 hours
How it was run: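 HUVECs (2.3 × 10⁴) were seeded on Matrigel-precoated wells in complete HUVEC medium containing test compound or DMSO control and grown for 18 h. Polygons were counted from phase-contrast images, 2–4 pictures from each of 3–6 wells. Counts were compared with DMSO-only wells by one-way ANOVA with Dunnett's post-hoc test.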

[7] = test system: Eph receptors; assay: ELISA, ephrin binding to panel of EphA and EphB receptors; conditions: at 100 μM
[8] = target: T3, EphB4 (Homo sapiens, UniProt P54760); assay: Ephrin-B2 Fc-induced EphB4 phosphorylation in HUVECs; format: cell-based; conditions: at 50 μM
T3 sequence (P54760 16-987): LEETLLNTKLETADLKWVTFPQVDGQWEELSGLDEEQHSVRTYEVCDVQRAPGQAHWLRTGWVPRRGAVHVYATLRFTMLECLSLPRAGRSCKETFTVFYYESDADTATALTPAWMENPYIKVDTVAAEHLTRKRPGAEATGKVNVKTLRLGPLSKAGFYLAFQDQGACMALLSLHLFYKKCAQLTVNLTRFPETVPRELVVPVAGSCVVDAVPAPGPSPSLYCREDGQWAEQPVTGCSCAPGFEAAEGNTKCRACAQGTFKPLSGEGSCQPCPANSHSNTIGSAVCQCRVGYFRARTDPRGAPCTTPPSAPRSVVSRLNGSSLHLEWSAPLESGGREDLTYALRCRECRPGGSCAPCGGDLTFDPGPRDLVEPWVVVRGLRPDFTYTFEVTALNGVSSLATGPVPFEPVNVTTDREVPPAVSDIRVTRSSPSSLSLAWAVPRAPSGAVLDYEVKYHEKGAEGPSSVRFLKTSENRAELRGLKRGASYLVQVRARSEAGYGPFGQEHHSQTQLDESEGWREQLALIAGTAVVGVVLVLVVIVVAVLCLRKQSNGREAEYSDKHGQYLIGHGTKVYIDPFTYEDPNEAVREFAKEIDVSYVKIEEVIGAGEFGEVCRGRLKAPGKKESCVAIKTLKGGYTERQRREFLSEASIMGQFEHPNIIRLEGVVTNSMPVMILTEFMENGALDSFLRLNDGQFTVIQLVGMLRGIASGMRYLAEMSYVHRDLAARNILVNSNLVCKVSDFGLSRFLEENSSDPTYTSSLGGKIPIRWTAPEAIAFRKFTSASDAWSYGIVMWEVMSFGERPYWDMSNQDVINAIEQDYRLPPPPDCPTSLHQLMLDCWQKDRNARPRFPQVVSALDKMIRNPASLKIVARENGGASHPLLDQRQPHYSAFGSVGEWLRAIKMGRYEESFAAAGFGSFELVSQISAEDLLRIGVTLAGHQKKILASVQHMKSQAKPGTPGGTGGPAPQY
How it was run: as §1

[9] = test system: EphB6; assay: ELISA, ephrin-B2 AP binding to immobilized EphB6 Fc; conditions: at 100 μM
How it was run: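 Eph receptor Fc fusions were immobilized at 1 μg/ml in TBST on protein A-coated wells. Diluted ephrin AP fusion supernatant from transiently transfected HEK293 cells was added for 2 h with or without test compound; for IC50 it was at approximately 0.01 nM. Bound AP was read with p-nitrophenylphosphate, minus Fc-only background. IC50 came from a variable-slope log(inhibitor)–response fit, bottom constrained to 0.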

[10] = read-out: IC50 ± SE EphA4 ephrin-A5

T1 sequence (Q03137 20-547 limits assumed): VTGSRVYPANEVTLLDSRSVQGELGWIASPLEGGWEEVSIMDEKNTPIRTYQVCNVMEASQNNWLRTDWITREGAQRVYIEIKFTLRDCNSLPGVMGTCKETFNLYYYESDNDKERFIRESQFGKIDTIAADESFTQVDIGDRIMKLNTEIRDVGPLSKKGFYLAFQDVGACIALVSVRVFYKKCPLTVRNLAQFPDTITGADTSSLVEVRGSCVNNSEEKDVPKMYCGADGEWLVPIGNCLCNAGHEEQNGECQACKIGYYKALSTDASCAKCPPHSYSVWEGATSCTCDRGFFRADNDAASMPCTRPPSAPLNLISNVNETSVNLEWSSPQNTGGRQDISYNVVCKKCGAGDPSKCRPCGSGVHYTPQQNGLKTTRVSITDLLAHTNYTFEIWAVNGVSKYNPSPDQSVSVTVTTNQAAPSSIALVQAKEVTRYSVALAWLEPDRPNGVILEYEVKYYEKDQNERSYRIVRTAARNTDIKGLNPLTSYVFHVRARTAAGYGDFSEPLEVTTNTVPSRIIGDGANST
Sequence of EphA2 (Mus musculus, UniProt Q03145) (Q03145 26-538): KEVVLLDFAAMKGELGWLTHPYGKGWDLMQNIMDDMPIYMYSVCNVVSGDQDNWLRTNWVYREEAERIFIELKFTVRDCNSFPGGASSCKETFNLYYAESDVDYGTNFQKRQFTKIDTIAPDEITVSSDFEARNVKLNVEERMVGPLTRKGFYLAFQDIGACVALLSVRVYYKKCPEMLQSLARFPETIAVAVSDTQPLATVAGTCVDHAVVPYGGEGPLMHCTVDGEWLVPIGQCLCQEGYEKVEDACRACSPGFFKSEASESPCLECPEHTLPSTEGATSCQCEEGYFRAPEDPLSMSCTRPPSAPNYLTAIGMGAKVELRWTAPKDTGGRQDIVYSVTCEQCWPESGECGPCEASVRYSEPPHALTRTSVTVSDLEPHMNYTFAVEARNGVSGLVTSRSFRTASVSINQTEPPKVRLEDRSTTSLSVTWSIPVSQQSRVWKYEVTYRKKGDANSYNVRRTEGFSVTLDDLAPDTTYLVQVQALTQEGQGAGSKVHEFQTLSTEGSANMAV
Sequence of EphA2 (Homo sapiens, UniProt P29317) (P29317 24-976): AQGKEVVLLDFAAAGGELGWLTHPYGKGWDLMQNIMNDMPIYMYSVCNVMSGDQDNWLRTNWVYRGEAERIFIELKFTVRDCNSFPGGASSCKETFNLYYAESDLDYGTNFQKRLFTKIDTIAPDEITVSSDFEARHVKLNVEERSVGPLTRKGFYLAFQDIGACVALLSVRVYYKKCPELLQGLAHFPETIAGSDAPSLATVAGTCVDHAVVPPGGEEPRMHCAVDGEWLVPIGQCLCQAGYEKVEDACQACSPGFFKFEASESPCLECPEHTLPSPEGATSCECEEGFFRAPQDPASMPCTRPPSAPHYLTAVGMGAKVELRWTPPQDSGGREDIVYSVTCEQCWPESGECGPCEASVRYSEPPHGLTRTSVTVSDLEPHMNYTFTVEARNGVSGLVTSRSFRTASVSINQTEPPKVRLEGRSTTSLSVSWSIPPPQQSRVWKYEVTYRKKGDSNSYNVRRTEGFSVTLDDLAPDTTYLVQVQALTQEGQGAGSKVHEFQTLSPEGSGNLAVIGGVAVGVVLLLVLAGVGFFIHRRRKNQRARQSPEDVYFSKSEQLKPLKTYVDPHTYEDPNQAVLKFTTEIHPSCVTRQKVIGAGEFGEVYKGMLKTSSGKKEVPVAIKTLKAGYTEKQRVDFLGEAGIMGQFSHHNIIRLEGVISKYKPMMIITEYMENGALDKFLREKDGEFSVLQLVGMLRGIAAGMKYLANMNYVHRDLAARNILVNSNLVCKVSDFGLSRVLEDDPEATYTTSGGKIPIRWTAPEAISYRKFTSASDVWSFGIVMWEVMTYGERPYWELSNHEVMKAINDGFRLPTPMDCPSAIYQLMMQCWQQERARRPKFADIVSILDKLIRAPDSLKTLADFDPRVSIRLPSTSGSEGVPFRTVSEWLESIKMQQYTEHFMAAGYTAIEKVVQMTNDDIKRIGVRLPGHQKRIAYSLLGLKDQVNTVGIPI

For `O=C(O[C@@H]1Cc2c(O)cc(O)cc2O[C@@H]1c1cc(O)c(O)c(O)c1-c1c([C@H]2Oc3cc(O)cc(O)c3C[C@H]2O)cc(O)c(O)c1O)c1cc(O)c(O)c(O)c1` [2′,2′-bisepigallocatechin monogallate], which inhibition at 10 µM [1] is on record?
The inhibition at 10 µM was 80%.

With `O=C(O[C@@H]1Cc2c(O)cc(O)cc2O[C@@H]1c1cc(O)c(O)c(O)c1-c1c([C@H]2Oc3cc(O)cc(O)c3C[C@H]2OC(=O)c2cc(O)c(O)c(O)c2)cc(O)c(O)c1O)c1cc(O)c(O)c(O)c1` [2′,2‴-bisepigallocatechin digallate] as the molecule, how does the “(% Inhib.) EphA4 KYL” value [1] read?
The value was 76%.

`O=C(O[C@@H]1Cc2c(O)cc(O)cc2O[C@@H]1c1ccc(O)c(O)c1)c1cc(O)c(O)c(O)c1` [epicatechin-3-monogallate, epicatechin-3-gallate] was tested. Which IC50 ([1]; read-out: IC50 ± SE EphA4 KYL) did it give?
Its IC50 is 50 ± 6 µM.

What about the “(% Inhib.) EphA4 KYL” value [1] of the same molecule?
The value was < 40%.

What about the IC50 [2] of the same molecule?
Its IC50 is > 200 µM.

What about the IC50 [3] of the same molecule?
Its IC50 is > 200 µM.

And the IC50 [4, 10]?
Its IC50 is > 200 µM.

How did the IC50 [1] turn out when `Oc1cc(O)c2c(c1)O[C@H](c1ccc(O)c(O)c1)[C@H](O)C2` [epicatechin] was run?
The IC50 was 190 ± 1.5 µM.

What about the inhibition at 10 µM [1] of the same molecule?
Its inhibition at 10 µM is < 40%.

What about the IC50 [4] of the same molecule?
The IC50 was > 200 µM.

Which IC50 [1] does the source give for `Oc1cc(O)c2c(c1)O[C@H](c1cc(O)c(O)c(O)c1)[C@H](O)C2` [epigallotechin, epigallocatechin] here?
Its IC50 is 44 ± 13 µM.

And the inhibition at 10 µM [1]?
The inhibition at 10 µM was < 40%.

What about the IC50 [4] of the same molecule?
The IC50 was > 200 µM.

With `O=C(O)c1cc(O)c(=O)c2c(O)c(O)cc([C@H]3Oc4cc(O)cc(O)c4C[C@H]3O)c2c1` [epitheaflavic acid] as the molecule, how does the “(% Inhib.) EphA4 KYL” value [1] read?
The value was “less than 40%”.

With `O=C(O)c1cc(O)c(=O)c2c(O)c(O)cc([C@H]3Oc4cc(O)cc(O)c4C[C@@H]3O)c2c1` [theaflavic acid] as the molecule, how does the “(% Inhib.) EphA4 KYL” value [1] read?
Its value is “less than 40%”.

With `O=c1c(O)cc([C@H]2Oc3cc(O)cc(O)c3C[C@H]2O)cc2c([C@H]3Oc4cc(O)cc(O)c4C[C@H]3O)cc(O)c(O)c12` [theaflavin] as the molecule, how does the inhibition at 10 µM [1] read?
The inhibition at 10 µM was < 40%.

epigallocatechin-3-gallate [EGCG] was tested. Which “EphA2 phosphorylation in HUVECs” value [5] did it give?
Its value is “does not strongly inhibit”.

What about the IC50 ([1]; read-out: IC50 ± SE EphA4 KYL) of the same molecule?
Its IC50 is 15 ± 1.8 µM.

And the “(% Inhib.) EphA4 KYL” value [1]?
Its value is < 40%.

And the “inhibition of ephrin binding to EphB4” value ([2]; at 100 μM)?
The value was “not detectably inhibited”.

And the IC50 [2]?
The IC50 was > 200 µM.

What about the capillary-like tube formation [6] of the same molecule?
Its capillary-like tube formation is “significantly inhibits”.

What about the “inhibition of ephrin binding to many Eph receptors” value [7] of the same molecule?
Its value is 10–30%.

What about the “EphB4 phosphorylation in HUVECs” value [8] of the same molecule?
The value was “does not strongly inhibit”.

What about the IC50 [3] of the same molecule?
The IC50 was > 200 µM.

And the “inhibition of ephrin binding to EphB6” value [9]?
The value was “not detectably inhibited”.

What about the “inhibition of ephrin-A5 binding to EphA4” value ([4]; at 200 μM) of the same molecule?
The value was ~ 25%.

And the IC50 [4, 10]?
Its IC50 is > 200 µM.

With “theaflavin-3,3′-digallate [theaflavin-3,3′-digallate]” as the molecule, how does the “(% Inhib.) EphA4 KYL” value [1] read?
Its value is 65%.
